Assay outcomes (PubChem BioAssay)
MEKK3 PB1 HTS: raises or lowers MEK5 binding to the human MEKK3 PB1 domain; Q99759; binding response (% of control), % at 10 µM; 290,000 tested, 1.4% active; bead-based flow cytometry, Alexa488-MEK5 binding to MEKK3; actives lie on both sides; 0 = blocked by unlabeled MEK5, 100 = vehicle; AID 1529;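 active means binding response more than 3 SD above or below the average of its plate-row segment, actives on both sides; inconclusive means wells at one plate position flagged as instrument error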;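 further: Alexa488 bead fluorescence after subtracting the streptavidin-only scavenger bead signal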
Target sequence (Q99759 whole entry, looked up, the tested form may be a part): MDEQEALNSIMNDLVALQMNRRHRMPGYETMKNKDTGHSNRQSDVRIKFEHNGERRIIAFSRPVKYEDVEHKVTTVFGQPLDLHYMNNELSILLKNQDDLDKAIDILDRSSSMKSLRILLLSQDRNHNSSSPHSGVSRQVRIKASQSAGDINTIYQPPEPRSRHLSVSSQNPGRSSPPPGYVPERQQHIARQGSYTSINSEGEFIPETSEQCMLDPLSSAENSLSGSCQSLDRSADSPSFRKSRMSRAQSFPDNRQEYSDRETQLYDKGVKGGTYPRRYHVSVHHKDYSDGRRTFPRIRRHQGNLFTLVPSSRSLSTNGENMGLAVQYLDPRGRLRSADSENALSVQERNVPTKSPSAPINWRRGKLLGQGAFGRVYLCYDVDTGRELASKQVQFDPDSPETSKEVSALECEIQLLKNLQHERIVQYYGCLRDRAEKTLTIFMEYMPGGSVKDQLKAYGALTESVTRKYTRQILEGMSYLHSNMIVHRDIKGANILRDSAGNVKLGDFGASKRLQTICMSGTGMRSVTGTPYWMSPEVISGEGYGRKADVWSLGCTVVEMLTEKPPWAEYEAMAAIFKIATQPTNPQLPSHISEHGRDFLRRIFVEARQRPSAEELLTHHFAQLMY
MEKK2 WT-MEK5: raises or lowers MEK5 binding to wildtype human MEKK2 PB1 domain | AID 1531 | bead flow cytometry, Alexa488-MEK5 binding to MEKK2 WT; actives lie on both sides | 290,000 tested, 1.1% active | Q9Y2U5 | binding response (% of control), % at 10 µM; in the data active means binding response below about 67% or above about 130%; inconclusive means no clear call, values can overlap the other calls; inactive means in between
MEKK2 mut-MEK5: signal of MEK5 binding to mutant human MEKK2 PB1 domain; bead flow cytometry, Alexa488-MEK5 binding to MEKK2 mutant; percent response, % at 10 µM; 290,000 tested, 0.35% active; in the data active means percent response above about 24%, passing the limit was not always enough
Lipid droplet: modulators of hepatic lipid droplet formation; inhibition, % at 6.5 µM; 240,000 tested, 0.4% active; AML12 mouse hepatocytes, oleate lipid droplets, BODIPY imaging; AID 1656;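 active means lipid droplet intensity inhibited by at least 50%, with more than 500 cells counted; inconclusive means wells with under 300 cells, treated as cytotoxic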
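Material – AML12 mouse liver cells · Also added – oleate loading, 100 µM · Compound dosing – 6.5 µM single-point dosing · Times – overnight treatment with compound plus oleate · Measured by – fluorescence imaging, 20x objective, two fields per well · Read-out – percent inhibition of filter-corrected integrated lipid droplet intensity per well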
Hep lipid conf: hepatic lipid droplet formation inhibition, confirmed; inhibition, % at 5.2 µM; AML12 mouse hepatocytes, BODIPY lipid droplet imaging; droplets induced with 100 µM oleic acid; shares compounds with Lipid droplet; 870 tested, 65% active;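 active means inhibition of lipid droplet metric at least 50%, with more than 300 cells in each of four replicates; inconclusive means wells under 300 cells, flagged as toxic or low count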
AML12 tox img: toxic to AML12 mouse hepatocytes in counter-screen; shares compounds with Lipid droplet; DAPI nuclear morphology cytotoxicity imaging; active compounds read high; cells fed 100 µM oleate overnight; z-score at 5 µM; 870 tested, 3% active; in the data active means z-score above about 6.3;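 further: compound exposure lasted overnight at 37 °C before fixation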
AML12 tox ATP: confirmation of cytotoxicity in AML12 mouse hepatocytes. 530 tested, under 10 active. AML12 mouse hepatocyte viability, ATP luminescence; cells loaded with 100 µM oleic acid. cytotoxicity, % at 50 µM. shares compounds with Lipid droplet;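 active means cytotoxicity above 50% in each of four replicates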;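 further: compound exposure lasted overnight at 37 °C before the ATP read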
Large screens that a line does not name were inactive (follow-up assays come after a bar, where shown). Rows were chosen to be rich in hits. Some 2.6% of all compounds tested hit in one or more screens of this group.

CCCC(=O)Nc1cccc(C(=O)Nc2ccccc2OCC)c1	Lipid droplet 73 | Hep lipid conf 99 | AML12 tox img inactive
CCOc1ccccc1NC(=O)CCC(=O)Nc1ccccc1OCC	Lipid droplet 60 | Hep lipid conf 94 | AML12 tox img inactive | AML12 tox ATP inactive
CC(=O)Nc1cccc(OCC(=O)NC(C)c2ccc3ccccc3c2)c1 (configuration not stated)	Lipid droplet 68 | Hep lipid conf inactive | AML12 tox img inactive
CCOc1ccc(NC(=O)CN(C)C(=O)Cc2c(C)nc3ccccc3c2C)cc1OCC	none
CCCOc1ccc(-c2csc(NC(=O)CN3C(=O)CCC3=O)n2)cc1	Lipid droplet 95 | Hep lipid conf 109 | AML12 tox img inactive
COc1ccccc1NS(=O)(=O)c1cccc(C(=O)NN=C2CCCC2)c1	none
O=C(O)c1ccc(NC(=O)c2ccccc2NC(=O)c2ccccc2Br)cc1	none
CCOc1cc2[nH]c(=O)n(CCCC(=O)N(C)Cc3ccccc3)c(=O)c2cc1OCC	Lipid droplet 70 | Hep lipid conf 107 | AML12 tox img inactive | AML12 tox ATP inactive
COc1ccc(Cl)cc1NC(=O)CCNC(=O)OCc1ccccc1	Lipid droplet 63 | Hep lipid conf 100 | AML12 tox img inactive | AML12 tox ATP inactive
CN1CCN(CCCNC(=O)c2ccc(Cn3c(=S)[nH]c4ccc(Br)cc4c3=O)cc2)CC1	none
CC(=O)Nc1ccc(-c2csc(NC(=O)Cc3ccccc3F)n2)cc1	Lipid droplet 58 | Hep lipid conf 75 | AML12 tox img inactive | AML12 tox ATP inactive
CCOc1ccc(CCNC(=O)CCc2nc(-c3ccc(OC)cc3)no2)cc1OCC	Lipid droplet 69 | Hep lipid conf 108 | AML12 tox img inactive | AML12 tox ATP inactive
CCN(Cc1ccccc1)C(=O)C1CCN(C(=O)Nc2ccccc2)CC1	Lipid droplet 77 | Hep lipid conf 104 | AML12 tox img inactive | AML12 tox ATP inactive
CCN(CC)S(=O)(=O)c1ccc(C(=O)NCc2ccc3[nH]c4c(c3c2)CCCC4)cc1	Lipid droplet 85 | Hep lipid conf 90 | AML12 tox img inactive | AML12 tox ATP inactive
Cc1ccc(C(C(=O)NC(C)(C)C)N(Cc2ccco2)C(=O)CCC(=O)Nc2ccccn2)cc1 (configuration not stated)	Lipid droplet 50 | Hep lipid conf inactive | AML12 tox img inactive
COc1cccc(NC(=O)CN(Cc2ccccc2)S(C)(=O)=O)c1	Lipid droplet 50 | Hep lipid conf inactive | AML12 tox img inactive
O=S(=O)(NCC1CCCO1)c1ccc(S(=O)(=O)N(Cc2ccc(F)cc2)Cc2ccco2)cc1 (configuration not stated)	none
O=C(/C=C/c1ccccc1)NC(=S)Nc1ncccn1	none
CCCCc1ccc(NC(=S)NCCN2CCOCC2)cc1	none
CC1(C)OC2CC3C4CC(F)C5=CC(=O)C=CC5(C)C4(F)C(O)CC3(C)C2(C(=O)CO)O1 (configuration not stated)	none
CCc1ccccc1NC(=O)C1=CC(c2cccs2)=NS(=O)(=O)N1C	Lipid droplet 72 | Hep lipid conf 105 | AML12 tox img inactive | AML12 tox ATP inactive
COc1ccc(CN(C)C(=O)CNC(=O)Cc2cccc3ccccc23)c(OC)c1OC	Lipid droplet 53 | Hep lipid conf 82 | AML12 tox img inactive | AML12 tox ATP inactive
O=C(Cc1ccc(F)cc1)Nc1nc(-c2ccc(F)cc2)cs1	none
COc1cc(/C=N/NC(=O)C[n+]2ccccc2)cc(OC)c1OC	none
CCOc1ccc(CCNC(=O)CS(=O)Cc2nc(-c3ccc(OC)cc3)oc2C)cc1OCC (configuration not stated)	Lipid droplet 76 | Hep lipid conf 81 | AML12 tox img inactive | AML12 tox ATP inactive
O=C(NCc1ccc2c(c1)OCO2)c1ccc2c(c1)OCO2	none
CCOc1ccc(C(=O)OCC(=O)Nc2cc(C)on2)cc1OCC	Lipid droplet 80 | Hep lipid conf 106 | AML12 tox img inactive | AML12 tox ATP inactive
COc1ccc(C(C(=O)NC(C)(C)C)N(Cc2ccccc2)C(=O)CCC(=O)Nc2cc(C)on2)cc1 (configuration not stated)	Lipid droplet 66 | Hep lipid conf 70 | AML12 tox img inactive | AML12 tox ATP inactive
C=C(C)c1cccc(C(C)(C)NC(=O)Nc2ccccc2OCC)c1	Lipid droplet 52 | Hep lipid conf inactive | AML12 tox img inactive
COc1ccc(OC2C(=O)N(CCc3ccc(OC)c(OC)c3)C2c2ccc3c(c2)OCO3)cc1 (configuration not stated)	none
O=C(Nc1nncs1)C12CC3CC(CC(Cl)(C3)C1)C2	none
CCOC(=O)C1=C(C)NC(=O)NC1/C=C/c1ccccc1 (configuration not stated)	Lipid droplet 62 | Hep lipid conf inactive | AML12 tox img inactive
CC(=O)Nc1ccc(-c2csc(NC(=O)Cc3cccc(F)c3)n2)cc1	Lipid droplet 64 | Hep lipid conf 100 | AML12 tox img inactive | AML12 tox ATP inactive
CCC(C)(C)NC(=O)C(c1ccc(OC)cc1)N(Cc1ccccc1)C(=O)CCC(=O)Nc1cc(C)on1 (configuration not stated)	Lipid droplet 54 | Hep lipid conf 92 | AML12 tox img inactive | AML12 tox ATP inactive
CCN(CC)c1ccc(NC(=O)CN2CCN(S(=O)(=O)c3cc(Cl)ccc3OC)CC2)cc1	Lipid droplet 60 | Hep lipid conf 63 | AML12 tox img inactive | AML12 tox ATP inactive
Cc1cc(SCC(=O)c2cccs2)n2nc(C)c(-c3ccccc3)c2n1	none
CC(/C=N/n1c(-c2ccccn2)n[nH]c1=S)=C\c1ccccc1	none
COc1ccc(Cn2c(CO)cnc2SCC(=O)Nc2cccc(NC(C)=O)c2)cc1	none
CCOC(=O)c1ccc(NC(=O)CN(Cc2ccc(Cl)cc2)S(C)(=O)=O)cc1	Lipid droplet 50 | Hep lipid conf 76 | AML12 tox img inactive | AML12 tox ATP inactive
Cc1ccc(N2C(=O)C3ON(c4ccccc4)C(c4ccncc4)C3C2=O)c(C)c1 (configuration not stated)	none (no result: Lipid droplet)
O=c1[nH]c(/C=C/c2ccc(Br)cc2)nc2c1cnn2-c1ccccc1	none
